These results are taken from ChEMBL document CHEMBL1141088, “A new pyridazine series of GABAA alpha5 ligands” (J Med Chem, 2005).

Test [1] has as its target T1, GABA-A receptor; alpha-1/beta-3/gamma-2 (Homo sapiens, UniProt P14867+P18507+P28472).
T1 sequence (P14867 whole entry): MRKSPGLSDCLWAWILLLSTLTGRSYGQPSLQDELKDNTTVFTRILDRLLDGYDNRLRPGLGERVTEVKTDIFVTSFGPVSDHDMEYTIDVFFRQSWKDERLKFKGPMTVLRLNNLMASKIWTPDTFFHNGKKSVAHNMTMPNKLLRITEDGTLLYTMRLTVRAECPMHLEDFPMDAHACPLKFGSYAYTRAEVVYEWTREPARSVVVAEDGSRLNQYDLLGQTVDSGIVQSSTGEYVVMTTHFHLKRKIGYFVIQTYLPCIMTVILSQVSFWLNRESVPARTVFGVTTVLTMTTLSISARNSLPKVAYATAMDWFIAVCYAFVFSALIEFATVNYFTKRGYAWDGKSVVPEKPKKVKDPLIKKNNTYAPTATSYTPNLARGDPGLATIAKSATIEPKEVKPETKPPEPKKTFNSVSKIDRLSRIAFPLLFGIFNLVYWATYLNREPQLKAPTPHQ
T1 sequence (P18507 whole entry): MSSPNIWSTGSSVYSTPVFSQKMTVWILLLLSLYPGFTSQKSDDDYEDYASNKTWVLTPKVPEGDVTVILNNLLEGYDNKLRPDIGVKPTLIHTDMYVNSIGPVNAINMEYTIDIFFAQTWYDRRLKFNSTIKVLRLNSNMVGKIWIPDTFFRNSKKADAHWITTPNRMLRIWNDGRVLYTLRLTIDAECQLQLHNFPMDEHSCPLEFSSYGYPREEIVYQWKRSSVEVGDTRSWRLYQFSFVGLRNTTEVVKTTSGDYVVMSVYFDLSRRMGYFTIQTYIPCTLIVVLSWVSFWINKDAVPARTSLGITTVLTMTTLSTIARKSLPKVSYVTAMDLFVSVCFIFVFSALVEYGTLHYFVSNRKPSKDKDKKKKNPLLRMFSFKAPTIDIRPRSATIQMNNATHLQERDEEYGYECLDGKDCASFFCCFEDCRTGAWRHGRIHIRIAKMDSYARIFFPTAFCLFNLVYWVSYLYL
T1 sequence (P28472 whole entry): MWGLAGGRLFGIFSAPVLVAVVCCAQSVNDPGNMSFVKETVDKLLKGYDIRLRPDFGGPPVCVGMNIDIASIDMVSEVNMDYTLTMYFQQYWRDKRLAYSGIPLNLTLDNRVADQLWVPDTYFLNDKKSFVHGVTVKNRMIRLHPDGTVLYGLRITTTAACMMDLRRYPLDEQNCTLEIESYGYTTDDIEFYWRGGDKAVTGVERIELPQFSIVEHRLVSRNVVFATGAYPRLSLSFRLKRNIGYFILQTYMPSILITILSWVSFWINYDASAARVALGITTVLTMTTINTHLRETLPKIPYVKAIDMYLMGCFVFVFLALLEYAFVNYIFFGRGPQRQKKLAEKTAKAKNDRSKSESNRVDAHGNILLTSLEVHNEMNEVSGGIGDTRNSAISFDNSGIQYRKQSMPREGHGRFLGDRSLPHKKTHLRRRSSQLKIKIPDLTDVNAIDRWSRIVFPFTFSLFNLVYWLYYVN
Nature of the test: Displacement of [3H]-Ro- 15-1788 binding from human recombinant Gamma-aminobutyric acid A receptor alpha-1-beta-3-gamma-2 expressed in mouse fibroblast L(tk-) cells (30 min at 24 degrees C, pH 7.4). The test is classed as cell-based. An outline of the steps:
(§1)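 Membranes from L(tk-) cells stably expressing human α1, α3 or α5 β3γ2 in 50 mM Tris pH 7.4. [3H]Ro15-1788 at 1.8 nM final, 30 min at 24 °C. Nonspecific binding set with 10 µM flunitrazepam, total binding in 0.1% DMSO. Filtration, scintillation counting. Ki is mean ± SEM of ≥3 independent determinations.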

Test [2] addresses T2, GABA-A receptor; alpha-3/beta-3/gamma-2 (Homo sapiens, UniProt P18507+P28472+P34903).
T2 sequence (P18507 whole entry): T1 sequence (P18507 whole entry)
T2 sequence (P28472 whole entry): T1 sequence (P28472 whole entry)
T2 sequence (P34903 whole entry): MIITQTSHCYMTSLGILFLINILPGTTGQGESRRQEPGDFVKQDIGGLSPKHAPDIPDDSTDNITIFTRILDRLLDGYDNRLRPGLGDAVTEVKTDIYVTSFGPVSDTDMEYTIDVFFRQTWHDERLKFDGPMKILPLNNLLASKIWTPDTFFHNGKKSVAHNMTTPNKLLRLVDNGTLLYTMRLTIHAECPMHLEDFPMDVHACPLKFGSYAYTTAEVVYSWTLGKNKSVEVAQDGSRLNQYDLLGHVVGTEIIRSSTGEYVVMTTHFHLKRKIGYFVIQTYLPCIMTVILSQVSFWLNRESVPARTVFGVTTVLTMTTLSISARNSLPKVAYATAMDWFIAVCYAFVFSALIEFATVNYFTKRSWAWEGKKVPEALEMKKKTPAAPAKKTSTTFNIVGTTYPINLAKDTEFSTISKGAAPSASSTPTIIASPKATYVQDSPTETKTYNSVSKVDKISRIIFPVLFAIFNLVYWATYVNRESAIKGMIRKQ
Nature of the test: Displacement of [3H]-Ro- 15-1788 binding from human recombinant Gamma-aminobutyric acid A receptor alpha-3-beta-3-gamma-2 expressed in mouse fibroblast L(tk-) cells (30 min at 24 degrees C, pH 7.4). It is filed as cell-based. An outline of the steps:
as §1
In general terms: In a radioligand displacement assay an active substance lowers the binding of a labelled ligand.

Test [3] concerns the target T3, GABA-A receptor; alpha-5/beta-3/gamma-2 (Homo sapiens, UniProt P18507+P28472+P31644).
T3 sequence (P18507 whole entry): T1 sequence (P18507 whole entry)
T3 sequence (P28472 whole entry): T1 sequence (P28472 whole entry)
T3 sequence (P31644 whole entry): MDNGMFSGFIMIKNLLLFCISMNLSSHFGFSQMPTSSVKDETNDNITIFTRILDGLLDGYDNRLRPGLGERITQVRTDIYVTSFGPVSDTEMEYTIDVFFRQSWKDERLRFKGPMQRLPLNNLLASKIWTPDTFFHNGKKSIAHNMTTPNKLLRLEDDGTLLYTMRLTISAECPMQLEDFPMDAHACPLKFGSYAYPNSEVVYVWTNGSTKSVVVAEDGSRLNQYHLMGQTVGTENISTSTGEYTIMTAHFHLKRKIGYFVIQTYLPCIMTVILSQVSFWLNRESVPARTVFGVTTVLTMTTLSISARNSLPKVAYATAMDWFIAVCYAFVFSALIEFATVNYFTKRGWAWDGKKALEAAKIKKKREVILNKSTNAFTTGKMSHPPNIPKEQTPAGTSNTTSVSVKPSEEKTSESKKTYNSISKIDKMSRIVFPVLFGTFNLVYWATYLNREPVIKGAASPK
Nature of the test: Displacement of [3H]-Ro- 15-1788 binding from human recombinant Gamma-aminobutyric acid A receptor alpha-5-beta-3-gamma-2 expressed in mouse fibroblast L(tk-) cells (30 min at 24 degrees C, pH 7.4). The test is classed as cell-based. The method in brief:
as §1

The target of test [4] is T4, GABA-A receptor; alpha-5/beta-3/gamma-2 (Homo sapiens) (UniProt P18507+P28472+P31644). Nature of the test: Efficacy for GABA-A alpha-5-beta-3-gamma-2 receptor expressed in mouse fibroblast L(tk-) cells at 300 nM derived from at least three plates/day screened over a minimum of 2 days. The test is classed as functional, cell-based. An outline of the steps:
(§2)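 FRET membrane-potential (VIPR) assay in L(tk-) cells with receptor expression induced 24 h by 1 µM dexamethasone. Dye-loaded 30 min in low-Cl- HEPES buffer pH 7.4: 4 µM CC2-DMPE, 1 µM DiSBAC2(3), 0.5 mM tartrazine. Basal read 8 s, compound at 300 nM, half-maximal GABA 22 s later, 1 Hz reads. Background-subtracted 460/580 nm ratio, normalized to DMCM as -100%.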

In test [5] the target is T4, GABA-A receptor; alpha-5/beta-3/gamma-2 (Homo sapiens). Nature of the test: Efficacy at GABAA alpha-5-beta-3-gamma-2 receptor expressed in mouse fibroblast L(tk-) cells measured at 300 nM derived from at least three plates/day screened over a minimum of 2 days. It is filed as functional, cell-based. An outline of the steps: as §2
Test [6] deals with T5, GABA-A receptor; alpha-3/beta-3/gamma-2 (Homo sapiens) (UniProt P18507+P28472+P34903). Nature of the test: Efficacy for GABA-A alpha-3-beta-3-gamma-2 receptor expressed in mouse fibroblast L(tk-) cells at 300 nM derived from at least three plates/day screened over a minimum of 2 days. It is filed as functional, cell-based. An outline of the steps:
as §2

In test [7] the target is T5, GABA-A receptor; alpha-3/beta-3/gamma-2 (Homo sapiens). Nature of the test: Efficacy at GABAA alpha-3-beta-3-gamma-2 receptor expressed in mouse fibroblast L(tk-) cells measured at 300 nM derived from at least three plates/day screened over a minimum of 2 days. It is filed as functional, cell-based. An outline of the steps:
as §2

By Ki is commonly meant the dissociation constant of the complex between target and ligand, obtained from inhibition or displacement. For the molecule `COC(=O)c1c(-c2ccccc2)cnnc1-c1ccccc1`, the Ki worked out at 154 nM in test [1], 64 nM in test [2] and 12 nM in test [3]. In test [4], this molecule had an Efficacy of 27.
Take `Brc1cccc(-c2cnnc(-c3ccccc3)c2)c1`: the values for the Ki in test [1], in test [2] and in test [3] were 7.5 nM, 15 nM and 7.9 nM, respectively. In addition, the Efficacy in test [5] and in test [6] was -2 in each case.
Consider `N#Cc1cccc(-c2cnnc(-c3ccc(F)c(F)c3)c2)c1`, for which the Ki in test [2] stood at 41 nM; in test [3] it was 13 nM. Moreover, the Efficacy is 32 in test [7] and -15 in test [4].
For the molecule `CNc1cc(-c2cccc(Br)c2)cnn1`, the Ki was 49 nM in test [1], 113 nM in test [2] and 27 nM in test [3]. Moreover, the values for the Efficacy in test [7] and in test [5] were 3 and -26, respectively.
The corresponding values for `CN(C)c1cc(-c2cccc(Br)c2)cnn1` are 55 nM, 120 nM, 51 nM, -49 and -62.
